From ChEMBL document CHEMBL3616437, “Thiazole compounds with activity against Cryptococcus gattii and Cryptococcus neoformans in vitro” (Eur J Med Chem, 2015)
Active and inactive are the calls of the source. The rule behind the calls is not given here.

Experiments:
[1] = tested on: Cryptococcus gattii species complex; assay: Antifungal activity against Cryptococcus gattii L27/01 assessed as reduction in ergosterol content at MIC after 24 hrs by spectrophotometric analysis; format: functional, organism-based; conditions: Cryptococcus bacillisporus
Summary of the method: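 Pellet washed and weighed, then saponified in 25% ethanolic KOH at 85°C for 1 h. Extracted with water and n-heptane, read at 282 and 230 nm. Ergosterol taken from a standard curve and expressed as % of growth control.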

[2] = tested on: Cryptococcus bacillisporus; assay: Ratio of compound MIC for Cryptococcus gattii ATCC 32608 in presence of amphotericin B to compound MIC for Cryptococcus gattii ATCC 32608 in absence of amphotericin B by checkerboard microtiter test; format: functional
Summary of the method: (§1)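 Checkerboard microdilution: eight two-fold dilutions of test compound (0.11 to 15.6 µM) crossed with amphotericin B (0.025 to 3.9 µM, in DMSO) or fluconazole (0.48 to 62.5 µM, in water). Inoculum per CLSI M27-A3 in RPMI-MOPS pH 7.0, 1-5 x10^3 cells/mL. Growth 48 to 72 h. Effective MIC is the combination concentration giving complete inhibition. FICs derived from MICs in combination versus alone.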

[3] = tested on: Cryptococcus gattii species complex; assay: Ratio of compound MIC for Cryptococcus gattii 196L/03 in presence of amphotericin B to compound MIC for Cryptococcus gattii 196L/03 in absence of amphotericin B by checkerboard microtiter test; format: functional, Cryptococcus bacillisporus; summary of the method: as §1
Cryptococcus neoformans [4] = assay: Ratio of compound MIC for Cryptococcus neoformans LMM820 in presence of amphotericin B to compound MIC for Cryptococcus neoformans LMM820 in absence of amphotericin B by checkerboard microtiter test; format: functional; summary of the method: as §1
Cryptococcus neoformans [5] = assay: Ratio of compound MIC for Cryptococcus neoformans 96806 in presence of amphotericin B to compound MIC for Cryptococcus neoformans 96806 in absence of amphotericin B by checkerboard microtiter test; format: functional; summary of the method: as §1
[6] = tested on: Cryptococcus gattii species complex; assay: Ratio of compound MIC for Cryptococcus gattii 23/10993 in presence of fluconazole to compound MIC for Cryptococcus gattii 23/10993 in absence of fluconazole by checkerboard microtiter test; format: functional, Cryptococcus bacillisporus; summary of the method: as §1
Cryptococcus neoformans [7] = assay: Ratio of compound MIC for Cryptococcus neoformans 28JF in presence of amphotericin B to compound MIC for Cryptococcus neoformans 28JF in absence of amphotericin B by checkerboard microtiter test; format: functional; summary of the method: as §1
Cryptococcus neoformans [8] = assay: Ratio of compound MIC for Cryptococcus neoformans ATCC 62066 in presence of amphotericin B to compound MIC for Cryptococcus neoformans ATCC 62066 in absence of amphotericin B by checkerboard microtiter test; format: functional; summary of the method: as §1
Cryptococcus neoformans [9] = assay: Ratio of compound MIC for Cryptococcus neoformans ATCC 24067 in presence of fluconazole to compound MIC for Cryptococcus neoformans ATCC 24067 in absence of fluconazole by checkerboard microtiter test; format: functional; summary of the method: as §1
Cryptococcus neoformans [10] = assay: Ratio of compound MIC for Cryptococcus neoformans VM-MCMMPI in presence of amphotericin B to compound MIC for Cryptococcus neoformans VM-MCMMPI in absence of amphotericin B by checkerboard microtiter test; format: functional; summary of the method: as §1
Cryptococcus neoformans [11] = assay: Ratio of compound MIC for Cryptococcus neoformans VM-MCMMPI in presence of fluconazole to compound MIC for Cryptococcus neoformans VM-MCMMPI in absence of fluconazole by checkerboard microtiter test; format: functional; summary of the method: as §1
[12] = tested on: Cryptococcus gattii species complex; assay: Ratio of compound MIC for Cryptococcus gattii L27/01 in presence of fluconazole to compound MIC for Cryptococcus gattii L27/01 in absence of fluconazole by checkerboard microtiter test; format: functional, Cryptococcus bacillisporus; summary of the method: as §1
Cryptococcus neoformans [13] = assay: Ratio of compound MIC for Cryptococcus neoformans WP in presence of amphotericin B to compound MIC for Cryptococcus neoformans WP in absence of amphotericin B by checkerboard microtiter test; format: functional; summary of the method: as §1
Cryptococcus neoformans [14] = assay: Ratio of compound MIC for Cryptococcus neoformans CN31 in presence of amphotericin B to compound MIC for Cryptococcus neoformans CN31 in absence of amphotericin B by checkerboard microtiter test; format: functional; summary of the method: as §1
[15] = tested on: Cryptococcus bacillisporus; assay: Ratio of compound MIC for Cryptococcus gattii ATCC 32608 in presence of fluconazole to compound MIC for Cryptococcus gattii ATCC 32608 in absence of fluconazole by checkerboard microtiter test; format: functional; summary of the method: as §1
Cryptococcus neoformans [16] = assay: Ratio of compound MIC for Cryptococcus neoformans F10 in presence of fluconazole to compound MIC for Cryptococcus neoformans F10 in absence of fluconazole by checkerboard microtiter test; format: functional; summary of the method: as §1
[17] = tested on: Cryptococcus gattii species complex; assay: Ratio of compound MIC for Cryptococcus gattii 135L/03 in presence of fluconazole to compound MIC for Cryptococcus gattii 135L/03 in absence of fluconazole by checkerboard microtiter test; format: functional, Cryptococcus bacillisporus; summary of the method: as §1
[18] = tested on: Cryptococcus gattii species complex; assay: Ratio of compound MIC for Cryptococcus gattii L28/02 in presence of amphotericin B to compound MIC for Cryptococcus gattii L28/02 in absence of amphotericin B by checkerboard microtiter test; format: functional, Cryptococcus bacillisporus; summary of the method: as §1
[19] = tested on: Cryptococcus gattii species complex; assay: Ratio of compound MIC for Cryptococcus gattii 547/OTTI-97-PI-10 in presence of fluconazole to compound MIC for Cryptococcus gattii 547/OTTI-97-PI-10 in absence of fluconazole by checkerboard microtiter test; format: functional, Cryptococcus bacillisporus; summary of the method: as §1
[20] = tested on: Cryptococcus gattii species complex; assay: Ratio of compound MIC for Cryptococcus gattii ICB181 in presence of fluconazole to compound MIC for Cryptococcus gattii ICB181 in absence of fluconazole by checkerboard microtiter test; format: functional, Cryptococcus bacillisporus; summary of the method: as §1
Cryptococcus neoformans [21] = assay: Ratio of compound MIC for Cryptococcus neoformans 27JF in presence of fluconazole to compound MIC for Cryptococcus neoformans 27JF in absence of fluconazole by checkerboard microtiter test; format: functional; summary of the method: as §1
Cryptococcus neoformans [22] = assay: Ratio of compound MIC for Cryptococcus neoformans CN31 in presence of fluconazole to compound MIC for Cryptococcus neoformans CN31 in absence of fluconazole by checkerboard microtiter test; format: functional; summary of the method: as §1
[23] = tested on: Cryptococcus gattii species complex; assay: Ratio of compound MIC for Cryptococcus gattii 1913ER in presence of amphotericin B to compound MIC for Cryptococcus gattii 1913ER in absence of amphotericin B by checkerboard microtiter test; format: functional, Cryptococcus bacillisporus; summary of the method: as §1
Cryptococcus neoformans [24] = assay: Ratio of compound MIC for Cryptococcus neoformans 5396 in presence of fluconazole to compound MIC for Cryptococcus neoformans 5396 in absence of fluconazole by checkerboard microtiter test; format: functional; summary of the method: as §1
Cryptococcus neoformans [25] = assay: Ratio of compound MIC for Cryptococcus neoformans ATCC 28957 in presence of amphotericin B to compound MIC for Cryptococcus neoformans ATCC 28957 in absence of amphotericin B by checkerboard microtiter test; format: functional; summary of the method: as §1
Cryptococcus neoformans [26] = assay: Ratio of compound MIC for Cryptococcus neoformans 5396 in presence of amphotericin B to compound MIC for Cryptococcus neoformans 5396 in absence of amphotericin B by checkerboard microtiter test; format: functional; summary of the method: as §1
[27] = tested on: Cryptococcus gattii species complex; assay: Ratio of compound MIC for Cryptococcus gattii LMM818 in presence of fluconazole to compound MIC for Cryptococcus gattii LMM818 in absence of fluconazole by checkerboard microtiter test; format: functional, Cryptococcus bacillisporus; summary of the method: as §1
Cryptococcus neoformans [28] = assay: Ratio of compound MIC for Cryptococcus neoformans 27JF in presence of amphotericin B to compound MIC for Cryptococcus neoformans 27JF in absence of amphotericin B by checkerboard microtiter test; format: functional; summary of the method: as §1
[29] = tested on: Cryptococcus gattii species complex; assay: Ratio of compound MIC for Cryptococcus gattii ICB181 in presence of amphotericin B to compound MIC for Cryptococcus gattii ICB181 in absence of amphotericin B by checkerboard microtiter test; format: functional, Cryptococcus bacillisporus; summary of the method: as §1
[30] = tested on: Cryptococcus gattii species complex; assay: Ratio of compound MIC for Cryptococcus gattii 135L/03 in presence of amphotericin B to compound MIC for Cryptococcus gattii 135L/03 in absence of amphotericin B by checkerboard microtiter test; format: functional, Cryptococcus bacillisporus

C[C@@H]1[C@H](O)[C@@H](C)/C=C/C=C/C=C/C=C/C=C/C=C/C=C/[C@H](O[C@@H]2O[C@H](C)[C@@H](O)[C@H](N)[C@@H]2O)C[C@@H]2O[C@](O)(C[C@@H](O)C[C@@H](O)[C@H](O)CC[C@@H](O)C[C@@H](O)CC(=O)O[C@H]1C)C[C@H](O)[C@H]2C(=O)O [AMPHOTERICIN B]
Activity [1]: inactive

OC(Cn1cncn1)(Cn1cncn1)c1ccc(F)cc1F [FLUCONAZOLE]
Activity [1]: Active

COc1ccc(-c2csc(N/N=C/C3CCCCC3)n2)cc1
fractional inhibitory concentration index (FICI) [2]: 2.78
fractional inhibitory concentration index (FICI) [3]: 1.58
fractional inhibitory concentration index (FICI) (Cryptococcus neoformans [4]): 2.78
fractional inhibitory concentration index (FICI) (Cryptococcus neoformans [5]): 1.46
fractional inhibitory concentration index (FICI) [6]: 2.46
fractional inhibitory concentration index (FICI) (Cryptococcus neoformans [7]): 1.75
fractional inhibitory concentration index (FICI) (Cryptococcus neoformans [8]): 2.58
fractional inhibitory concentration index (FICI) (Cryptococcus neoformans [9]): 3.97
fractional inhibitory concentration index (FICI) (Cryptococcus neoformans [10]): 2.16
fractional inhibitory concentration index (FICI) (Cryptococcus neoformans [11]): 4.46
fractional inhibitory concentration index (FICI) [12]: 1.18
fractional inhibitory concentration index (FICI) (Cryptococcus neoformans [13]): 1.46
fractional inhibitory concentration index (FICI) (Cryptococcus neoformans [14]): 2.78
fractional inhibitory concentration index (FICI) [15]: 4.38
fractional inhibitory concentration index (FICI) (Cryptococcus neoformans [16]): 2.46
fractional inhibitory concentration index (FICI) [17]: 2.71
fractional inhibitory concentration index (FICI) [18]: 2.18
fractional inhibitory concentration index (FICI) [19]: 3.46
fractional inhibitory concentration index (FICI) [20]: 4.46
fractional inhibitory concentration index (FICI) (Cryptococcus neoformans [21]): 4.59
fractional inhibitory concentration index (FICI) (Cryptococcus neoformans [22]): 2.58
fractional inhibitory concentration index (FICI) [23]: 1.75
fractional inhibitory concentration index (FICI) (Cryptococcus neoformans [24]): 3.48
fractional inhibitory concentration index (FICI) (Cryptococcus neoformans [25]): 2.07
fractional inhibitory concentration index (FICI) (Cryptococcus neoformans [26]): 2.07
fractional inhibitory concentration index (FICI) [27]: 1.19
fractional inhibitory concentration index (FICI) (Cryptococcus neoformans [28]): 2.78
fractional inhibitory concentration index (FICI) [29]: 1.73
fractional inhibitory concentration index (FICI) [30]: 1.46
